Active and inactive are the calls of the source. The rule behind the calls is not given here.
What was measured:
Rattus norvegicus [1] = organism: Rattus norvegicus; assay: Binding affinity to 50 kDa Serine protease band in rat liver proteome assessed as protein labeling at 1 uM after 30 mins by fluorescent scanning method; details: 0.5 uM, in the assay text read “at 0.5 uM” for “at 1 uM”
Outline: (§1)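 Rat liver homogenate (70 µm strainer, 0.5% NP-40 substitute in PBS, 1 h on ice, 15,000 rpm spin), diluted to 1 mg/mL protein in 50 mM phosphate, pH 7.4; pretreated 30 min on ice with DMSO, TPCK (100 µM) or PMSF (1 mM), then IC probe. Cu(I) click with TAMRA-PEG-N3/THPTA/CuSO4/ascorbate, SDS-PAGE, fluorescence scan (ex 532/em 580 nm).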

Rattus norvegicus [2] = organism: Rattus norvegicus; assay: Binding affinity to 50 kDa Serine protease band in rat liver proteome assessed as protein labeling at 1 uM after 30 mins pre-treated with 100 uM TPCK for 30 mins before compound addition by fluorescent scanning method; details: 0.5 uM, in the assay text read “at 0.5 uM” for “at 1 uM”; outline: as §1
Rattus norvegicus [3] = organism: Rattus norvegicus; assay: Binding affinity to 50 kDa Serine protease band in rat liver proteome assessed as protein labeling at 1 uM after 30 mins pre-treated with serin eprotease inhibitor PMSF for 30 mins before compound addition by fluorescent scanning method; details: 0.5 uM, in the assay text read “at 0.5 uM” for “at 1 uM”; outline: as §1
Bos taurus [4] = organism: Bos taurus; assay: Binding affinity to bovine chymotrypsin assessed as protein labeling at 2 uM measured after 15 mins by fluorescent scanning method
Outline: (§2)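 100 ng purified protease per lane; cathepsin G in 50 mM HEPES pH 7.4 with 100 mM NaCl, others in 50 mM phosphate pH 7.4. Optional 30 min pre-block (chymotrypsin 100 µM Ala-Ala-Phe-phosphonate, cathepsin G 1 mM PMSF, urokinase 100 µM DFP, elastase/trypsin 1 mM dichloroisocoumarin). Probe 2 µM, 15 min at room temperature. Then 30 min room-temperature click (25 µM TAMRA-PEG-N3, 50 µM THPTA, 1 mM CuSO4, 500 µM ascorbate), SDS-PAGE, scan ex 532/em 580 nm.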

[5] = molecular target: T1, Cathepsin G (Homo sapiens) (UniProt P08311); assay: Binding affinity to human cathepsin G assessed as protein labeling at 2 uM after 15 mins by fluorescent scanning method; outline: as §2
T1 sequence (whole entry): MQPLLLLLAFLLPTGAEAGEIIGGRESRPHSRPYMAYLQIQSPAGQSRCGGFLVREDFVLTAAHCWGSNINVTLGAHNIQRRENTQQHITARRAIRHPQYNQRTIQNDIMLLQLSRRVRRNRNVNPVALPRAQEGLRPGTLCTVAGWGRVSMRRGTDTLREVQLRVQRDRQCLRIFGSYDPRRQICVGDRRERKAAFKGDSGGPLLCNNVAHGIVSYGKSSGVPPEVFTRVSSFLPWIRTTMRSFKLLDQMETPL

Sus scrofa [6] = organism: Sus scrofa; assay: Binding affinity to porcine pancreatic elastase assessed as protein labeling at 2 uM after 15 mins by fluorescent scanning method; outline: as §2
[7] = molecular target: Urokinase-type plasminogen activator (Homo sapiens) (UniProt P00749); assay: Binding affinity to urokinase-type plasminogen activator assessed as protein labeling at 2 uM after 15 mins by fluorescent scanning method; outline: as §2
Trypsin (Homo sapiens) = Trypsin (Homo sapiens) (UniProt P07477+P07478+P35030); assay: Binding affinity to trypsin assessed as protein labeling at 2 uM after 15 mins by fluorescent scanning method; format: protein assay; outline: as §2
Bos taurus [8] = organism: Bos taurus; assay: Binding affinity to bovine chymotrypsin assessed as protein labeling at 2 uM measured after 15 mins pretreated with 100 uM Ala-Ala-Phe-diphenyl phosphonate for 30 mins before compound addition by fluorescent scanning method; outline: as §2
Sus scrofa [9] = organism: Sus scrofa; assay: Binding affinity to porcine pancreatic elastase assessed as protein labeling at 2 uM after 15 mins pretreated with 1 mM 3,4-dichloroisocoumarin for 30 mins before compound addition by fluorescent scanning method; outline: as §2
[10] = molecular target: Urokinase-type plasminogen activator (Homo sapiens) (UniProt P00749); assay: Binding affinity to urokinase-type plasminogen activator assessed as protein labeling at 2 uM after 15 mins pretreated with 100 uM DFP for 30 mins before compound addition by fluorescent scanning method; outline: as §2
[11] = molecular target: T1, Cathepsin G (Homo sapiens); assay: Binding affinity to human cathepsin G assessed as protein labeling at 2 uM after 15 mins in presence of mouse EL4 lymphoma cell lysate for protease spiking by fluorescent scanning method relative to total protein content; format: cell-free
Outline: (§3)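 Protease spiked into EL4 mouse lymphoma lysate (RIPA, 30 min on ice, cleared by centrifugation; 1 mg/mL protein in 50 mM phosphate pH 7.4), optionally pre-blocked (urokinase 100 µM DFP). Labeled with 2 µM probe 15 min on ice. Click on ice 30 min with TAMRA-PEG-N3, THPTA, CuSO4, ascorbate; 12% or 15% SDS-PAGE, fluorescence scan ex 532/em 580 nm.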

[12] = molecular target: Urokinase-type plasminogen activator (Homo sapiens) (UniProt P00749); assay: (§4) Binding affinity to urokinase-type plasminogen activator assessed as protein labeling at 2 uM after 15 mins in presence of mouse EL4 lymphoma cell lysate for protease spiking by fluorescent scanning method relative to total protein content; format: cell-free; outline: as §3
[13] = molecular target: Urokinase-type plasminogen activator (Homo sapiens) (UniProt P00749); assay: as §4, with “mins pretreated with 100 uM DFP for 30 mins before compound addition” for “mins”; format: cell-free; outline: as §3
lymphoma = assay: Binding affinity to porcine pancreatic elastase assessed as protein labeling at 2 uM after 15 mins in presence of mouse EL4 lymphoma cell lysate for protease spiking by fluorescent scanning method relative to total protein content; format: cell-free; details: Sus scrofa; outline: as §3
Rattus norvegicus [14] = organism: Rattus norvegicus; assay: Binding affinity to 26 kDa Chymotrypsin in rat liver proteome assessed as protein labeling at 1 uM after 30 mins by fluorescent scanning method; outline: as §1
Rattus norvegicus [15] = organism: Rattus norvegicus; assay: Binding affinity to 26 kDa Chymotrypsin in rat liver proteome assessed as protein labeling at 1 uM after 30 mins pre-treated with 100 uM TPCK for 30 mins before compound addition by fluorescent scanning method; outline: as §1
Rattus norvegicus [16] = organism: Rattus norvegicus; assay: Binding affinity to 25 kDa Chymotrypsin in rat liver proteome assessed as protein labeling at 1 uM after 30 mins by fluorescent scanning method; outline: as §1
Rattus norvegicus [17] = organism: Rattus norvegicus; assay: Binding affinity to 25 kDa Chymotrypsin in rat liver proteome assessed as protein labeling at 1 uM after 30 mins pre-treated with 100 uM TPCK for 30 mins before compound addition by fluorescent scanning method; outline: as §1

| Structure (SMILES) | Activity (Bos taurus [4]) | Activity [5] | Activity (Sus scrofa [6]) | Activity [7] | Activity (Trypsin (Homo sapiens)) | Activity (Bos taurus [8]) | Activity (Sus scrofa [9]) | Activity [10] | other results |
| --- | --- | --- | --- | --- | --- | --- | --- | --- | --- |
| C#CCCOc1oc(=O)c2cc([N+](=O)[O-])ccc2c1Cl | Active |  | Active | Active | Active | inactive | Active | inactive |  |
| C#CCCOc1oc(=O)c2ccccc2c1Cl | Active | Active | Active | Active | Active | inactive |  | inactive | Activity (Rattus norvegicus [14]): Active; Activity (Rattus norvegicus [15]): inactive |
| C#CCCOc1oc(=O)c2cc(NC(=O)c3ccccc3)ccc2c1Cl | Active | Active |  |  |  | inactive |  |  | Activity (Rattus norvegicus [16]): Active; Activity (Rattus norvegicus [17]): inactive |
| C#CCCC(=O)Nc1ccc2c(Cl)c(OCCSC(=N)N)oc(=O)c2c1 | Active |  |  | Active | Active | inactive |  |  |  |

Continued, in another order:

| Activity (Bos taurus [4]) | Activity [5] | Activity (Sus scrofa [6]) | Activity [7] | Activity (Trypsin (Homo sapiens)) | Activity (Bos taurus [8]) | Activity (Sus scrofa [9]) | Activity [10] | Structure (SMILES) | other results |
| --- | --- | --- | --- | --- | --- | --- | --- | --- | --- |
| Active | Active | Active | Active | Active | inactive | Active | inactive | C#CCCOc1oc(=O)c2cc(N)ccc2c1Cl | Activity (Rattus norvegicus [1]): Active; Activity (Rattus norvegicus [2]): Active; Activity (Rattus norvegicus [3]): inactive; Activity [11]: 0.03% |
| Active |  | Active | Active | Active | inactive | inactive |  | C#CCCOc1oc(=O)c2cc(NC(=O)CNC(=N)N)ccc2c1Cl | Activity [12]: 0.03%; Activity [13]: Active |
| Active | Active | Active |  |  | inactive | inactive |  | C#CCCC(=O)Nc1ccc2c(Cl)c(OC)oc(=O)c2c1 | Activity (lymphoma): 0.007% |
| Active | Active | Active |  |  | inactive | inactive |  | C#CCCC(=O)Nc1ccc2c(Cl)c(OCCBr)oc(=O)c2c1 |  |
| Active |  |  |  |  | inactive |  |  | C#CCCC(=O)Nc1ccc2c(Cl)c(OCCc3ccccc3)oc(=O)c2c1 |  |
| Active |  |  | Active | Active | inactive |  |  | C#CCCOc1oc(=O)c2cc(NC(=O)CN)ccc2c1Cl |  |

From ChEMBL document CHEMBL2062384, “Alkyne derivatives of isocoumarins as clickable activity-based probes for serine proteases” (Bioorg Med Chem, 2012)
